ChEMBL document CHEMBL1649165, “Activity profile in vitro of micafungin against Spanish clinical isolates of common and emerging species of yeasts and molds” (2009)

How the values were obtained:
Format in all cases: functional
[1] = test system: Meyerozyma guilliermondii; assay: Antimicrobial activity against Candida guilliermondii by broth microdilution method
Method in brief: (§1)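 Clinical isolates from human patients, tested by broth microdilution using the AFST-EUCAST reference procedure for fermentative yeasts. The MIC was read per that reference method.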

Diutina rugosa = assay: Antimicrobial activity against Candida rugosa by broth microdilution method; method in brief: as §1
Torulaspora delbrueckii = assay: Antimicrobial activity against Candida coliculosa by broth microdilution method; method in brief: as §1
Pichia norvegensis = assay: Antimicrobial activity against Candida norvegensis by broth microdilution method; method in brief: as §1
Candida metapsilosis = assay: Antimicrobial activity against Candida metapsilosis by broth microdilution method; conditions: Lodderomyces metapsilosis; method in brief: as §1
[Candida] zeylanoides = Antimicrobial activity against Candida zeylanoides by broth microdilution method; conditions: Dujonia zeylanoides; method in brief: as §1
Saccharomyces cerevisiae = assay: Antimicrobial activity against Saccharomyces cerevisiae by broth microdilution method
Geotrichum candidum = assay: Antimicrobial activity against Galactomyces geotrichum by broth microdilution method
[2] = test system: Cryptococcus deneoformans; assay: Antimicrobial activity against Cryptococcus neoformans var. neoformans by broth microdilution method
Method in brief: (§2)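 Clinical isolates of nonfermentative yeasts, tested by broth microdilution following EUCAST recommendations. The only change from that method was a minor modification to improve growth.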

Rhodotorula mucilaginosa = assay: Antimicrobial activity against Rhodotorula mucilaginosa by broth microdilution method
Method in brief: (§3)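 Nonfermentative yeast clinical isolates (Rhodotorula, Trichosporon) tested by broth microdilution. The EUCAST yeast recommendations were followed strictly, with one minor modification to improve growth. MIC was read as the endpoint.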

Trichosporon inkin = assay: Antimicrobial activity against Trichosporon inkin by broth microdilution method; method in brief: as §3
Trichosporon ovoides = assay: Antimicrobial activity against Trichosporon ovoides by broth microdilution method; method in brief: as §3
Trichosporon dermatis = assay: Antimicrobial activity against Trichosporon dermatis by broth microdilution method; conditions: Cutaneotrichosporon dermatis; method in brief: as §3
Trichosporon jirovecii = assay: Antimicrobial activity against Trichosporon jirovecii by broth microdilution method; conditions: Cutaneotrichosporon jirovecii; method in brief: as §3
Ustilago = assay: Antimicrobial activity against Ustilago spp by broth microdilution method
Papiliotrema laurentii = assay: Antimicrobial activity against Cryptococcus laurentii by broth microdilution method; method in brief: as §2
Trichosporon domesticum = assay: Antimicrobial activity against Trichosporon mycotoxinivorans by broth microdilution method; conditions: Apiotrichum domesticum
Method in brief: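 Spanish human clinical isolates were tested as nonfermentative yeasts by broth microdilution. The method strictly followed the EUCAST recommendations, with a minor modification to improve growth, and the read-out was the MIC.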

Trichosporon = assay: Antimicrobial activity against Trichosporon spp. by broth microdilution method; method in brief: as §3
Aspergillus fumigatus = assay: Antimicrobial activity against Aspergillus fumigatus by broth microdilution method
Method in brief: (§4)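 Clinical mould isolates, tested by broth microdilution using the AFST-EUCAST reference method for filamentous fungi. For echinocandins, the endpoint was the minimum effective concentration: the lowest drug concentration giving aberrant hyphal growth, read with an inverted microscope.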

Aspergillus niger = assay: Antimicrobial activity against Aspergillus niger by broth microdilution method; method in brief: as §4
Aspergillus nidulans = assay: Antimicrobial activity against Aspergillus nidulans by broth microdilution method; method in brief: as §4
Aspergillus sydowii = assay: Antimicrobial activity against Aspergillus sydowii by broth microdilution method; method in brief: as §4
Aspergillus versicolor = assay: Antimicrobial activity against Aspergillus versicolor by broth microdilution method; method in brief: as §4
Aspergillus ochraceus = assay: Antimicrobial activity against Aspergillus ochraceus by broth microdilution method; method in brief: as §4
Aspergillus ustus = assay: Antimicrobial activity against Aspergillus ustus by broth microdilution method; method in brief: as §4
Aspergillus sclerotiorum = assay: Antimicrobial activity against Aspergillus sclerotiorum by broth microdilution method; method in brief: as §4
Aspergillus glaucus = assay: Antimicrobial activity against Aspergillus glaucus by broth microdilution method; method in brief: as §4
Penicillium = assay: Antimicrobial activity against Penicillium spp. by broth microdilution method
Method in brief: (§5)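 Filamentous fungus clinical isolates tested by the AFST-EUCAST reference broth microdilution method for moulds. For echinocandins, the endpoint was the minimum effective concentration: the lowest drug concentration giving aberrant hyphal growth, read with an inverted microscope.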

Fusarium oxysporum = assay: Antimicrobial activity against Fusarium oxysporum by broth microdilution method; method in brief: as §4
Fusarium verticillioides = assay: Antimicrobial activity against Fusarium verticillioides by broth microdilution method; method in brief: as §5
Paecilomyces lilacinus = assay: Antimicrobial activity against Paecilomyces lilacinus by broth microdilution method; conditions: Purpureocillium lilacinum; method in brief: as §5
Acremonium sp. = assay: Antimicrobial activity against Acremonium sp.by broth microdilution method; method in brief: as §4
[3] = test system: Scopulariopsis brevicaulis; assay: Antimicrobial activity against Scopulariopsis brevicaulis by broth microdilution method; method in brief: as §5
Trichoderma = assay: Antimicrobial activity against Trichoderma spp. by broth microdilution method; method in brief: as §5
Phialemonium curvatum = assay: Antimicrobial activity against Phialemonium curvatum by broth microdilution method; conditions: Thyridium curvatum; method in brief: as §5
Fusarium reticulatum = assay: Antimicrobial activity against Fusarium reticulatum by broth microdilution method; method in brief: as §5
Alternaria alternata = assay: Antimicrobial activity against Alternaria alternata by broth microdilution method; method in brief: as §4
Lewia infectoria = assay: Antimicrobial activity against Alternaria infectoria by broth microdilution method; method in brief: as §4
Exophiala dermatitidis = assay: Antimicrobial activity against Exophiala dermatitidis by broth microdilution method
Scytalidium hyalinum = assay: Antimicrobial activity against Scytalidium hyalinum by broth microdilution method; conditions: Neoscytalidium hyalinum; method in brief: as §5
[4] = Antimicrobial activity against Rhizopus microsporus by broth microdilution method; method in brief: as §5
Rhizomucor = assay: Antimicrobial activity against Rhizomucor spp.by broth microdilution method; method in brief: as §5
Saksenaea vasiformis = assay: Antimicrobial activity against Saksenaea vasiformis by broth microdilution method; method in brief: as §5
Exophiala jeanselmei = assay: Antimicrobial activity against Exophiala jeanselmei by broth microdilution method

CC[C@@H]([C@H](C)O)n1ncn(-c2ccc(N3CCN(c4ccc(OC[C@@H]5CO[C@@](Cn6cncn6)(c6ccc(F)cc6F)C5)cc4)CC3)cc2)c1=O [POSACONAZOLE]
0.12 µg/mL: MIC50 [1] | MIC50 [2] | MIC90 (Trichosporon inkin) | MIC50 (Aspergillus ochraceus) | MIC50 (Aspergillus ustus) | MIC50 (Aspergillus sclerotiorum) | MIC50 (Aspergillus glaucus)
8 µg/mL: MIC50 (Acremonium sp.)
0.03 µg/mL: MIC50 (Diutina rugosa) | MIC50 (Torulaspora delbrueckii) | MIC50 (Pichia norvegensis) | MIC50 (Candida metapsilosis) | MIC50 ([Candida] zeylanoides)
0.06 µg/mL: MIC50 (Trichosporon inkin) | MIC50 (Aspergillus fumigatus) | MIC50 (Aspergillus nidulans) | MIC50 (Exophiala dermatitidis) | MIC50 (Scytalidium hyalinum) | MIC50 (Exophiala jeanselmei)
4 µg/mL: MIC90 (Penicillium) | MIC50 (Fusarium oxysporum) | MIC50 [3] | MIC50 (Trichoderma) | MIC50 (Phialemonium curvatum) | MIC50 (Fusarium reticulatum) | MIC50 [4] | MIC50 (Rhizomucor) | MIC50 (Saksenaea vasiformis)
2 µg/mL: MIC50 (Rhodotorula mucilaginosa) | MIC50 (Fusarium verticillioides)
0.5 µg/mL: MIC90 (Saccharomyces cerevisiae) | MIC50 (Geotrichum candidum) | MIC90 (Geotrichum candidum) | MIC90 [2] | MIC90 (Aspergillus niger) | MIC90 (Aspergillus sydowii) | MIC90 (Aspergillus versicolor) | MIC90 (Paecilomyces lilacinus) | MIC50 (Lewia infectoria)
> 16 µg/mL: MIC90 (Acremonium sp.)
0.25 µg/mL: MIC50 (Saccharomyces cerevisiae) | MIC50 (Trichosporon ovoides) | MIC50 (Trichosporon dermatis) | MIC50 (Trichosporon jirovecii) | MIC50 (Ustilago) | MIC50 (Papiliotrema laurentii) | MIC50 (Trichosporon domesticum) | MIC50 (Trichosporon) | MIC90 (Aspergillus fumigatus) | MIC50 (Aspergillus niger) | MIC90 (Aspergillus nidulans) | MIC50 (Aspergillus sydowii) | MIC50 (Aspergillus versicolor) | MIC50 (Penicillium) | MIC50 (Paecilomyces lilacinus)
1 µg/mL: MIC50 (Alternaria alternata)
> 8 µg/mL: MIC90 [1] | MIC90 (Diutina rugosa) | MIC90 (Torulaspora delbrueckii) | MIC90 (Pichia norvegensis) | MIC90 (Candida metapsilosis) | MIC90 ([Candida] zeylanoides) | MIC90 (Rhodotorula mucilaginosa) | MIC90 (Trichosporon ovoides) | MIC90 (Trichosporon dermatis) | MIC90 (Trichosporon jirovecii) | MIC90 (Ustilago) | MIC90 (Papiliotrema laurentii) | MIC90 (Trichosporon domesticum) | MIC90 (Trichosporon) | MIC90 (Aspergillus ochraceus) | MIC90 (Aspergillus ustus) | MIC90 (Aspergillus sclerotiorum) | MIC90 (Aspergillus glaucus) | MIC90 (Fusarium oxysporum) | MIC90 (Fusarium verticillioides) | MIC90 [3] | MIC90 (Trichoderma) | MIC90 (Phialemonium curvatum) | MIC90 (Fusarium reticulatum) | MIC90 (Alternaria alternata) | MIC90 (Lewia infectoria) | MIC90 (Exophiala dermatitidis) | MIC90 (Scytalidium hyalinum) | MIC90 [4] | MIC90 (Rhizomucor) | MIC90 (Saksenaea vasiformis) | MIC90 (Exophiala jeanselmei)
